PubChem BioAssay
Activity calls are given as the source filed them.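 How the source made its calls, unless noted: active means inhibition at or above 50% relative to wild type and mutant plate controls; inactive means inhibition below 50%.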

Columns and labels:
[1] = inhibitors of TNFa-induced NFkB p65 translocation, primary screen, imaging, HUVEC, MLSMR starter and 10KST1 sets (AID 438;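 active means inhibition above 20% together with a positive visual image hit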;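 further: compound added about 3h40 before a 20 min TNFalpha stimulation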;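 on inhibition: signal is the nuclear over cytoplasmic p65 intensity ratio per well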); conditions: HUVEC TNFa-induced p65 nuclear translocation; cell count: measured here: nuclei count (cytotoxicity indicator), at 2.08 µM; inhibition: at 2 µM, stronger effect = higher value, 0% TNFa-plus-vehicle, 100% no-TNFa wells
[2] = inhibitors of E-selectin induction by TNFa, primary screen, imaging, HUVEC, immunofluorescence, MLSMR starter and 10KST1 sets (AID 487;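 active means visually confirmed hit in the image check and inhibition above 20%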;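 on inhibition: signal is fraction of cell area covered by stained E-selectin grains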;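 on nuclei count: 100% = median nuclei count of all wells on the same plate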); conditions: HUVEC TNFalpha-induced E-selectin immunofluorescence imaging, at 2 µM; inhibition: stronger effect = higher value; nuclei count: measured here: cell number, toxicity
[3] = DUSP6 inhibitors restoring Erk phosphorylation by chemical complementation, primary imaging in DUSP6-transfected HeLa (AID 609;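 active means compounds giving at least 50% inhibition in the cell-based MKP-3 phosphatase rescue imaging test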;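 on inhibition: phospho-Erk level distribution per well compared with pooled transfected vehicle control wells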); conditions: HeLa MKP-3 transfected, phospho-Erk imaging KS statistic, at 10 µM, cells stimulated with TPA for 15 min
[4] = target: Dual specificity protein phosphatase 6 (Homo sapiens) (UniProt Q16828); assay: as above; conditions: HeLa MKP-3 transfected, phospho-Erk imaging KS statistic; at 10 µM; stronger effect = higher value; cells stimulated with TPA for 15 min
[5] = target: Voltage-gated potassium channel subunit beta-2 (Rattus norvegicus) (UniProt P62483); assay: KvBeta enzyme negative modulators, primary screen, biochemical, NADPH fluorescence (AID 622;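 active means fluorescence slope higher than the sample average by over 3 SD, cut at about -0.22 in these data, passing the limit was not always enough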;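 further: slope of raw intensity against log time taken from 70 to 1610 s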); conditions: recombinant KvBeta, 4-cyanobenzaldehyde reduction, at 10 µM, stronger effect = higher value
[6] = target: Voltage-gated potassium channel subunit beta-2 (Rattus norvegicus) (UniProt P62483); assay: KvBeta positive modulators, primary screen, biochemical, NADPH fluorescence (AID 623;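 active means NADPH fluorescence slope more negative than the mean of all samples by about 3 SD, 99.7% confidence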;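 further: fluorescence intensity change per second fitted from 20 to 320 s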); conditions: Recombinant KvBeta, NADPH fluorescence decrease slope, 10 min; at 10 µM; stronger effect = lower value
[7] = target: Alpha-2C adrenergic receptor (Homo sapiens) (UniProt P18825); assay: modulators of alpha2C/GIRK thallium flux, primary screen, cell-based, HEK293 alpha2C/GIRK1/2 (AID 624;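 active means fluorescence slope after compound addition differing from the mean of all screened samples at 99.7% confidence, in either direction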;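 further: slope of fluorescence ratio to pre-addition baseline per second over 15 to 24 s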); conditions: thallium flux BTC fluorescence, at 10 µM, actives lie on both sides
[8] = inhibitors of larval lipid processing in zebrafish, primary screen, whole organism, PED6 fluorescence, gall bladder and intestine (AID 686;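 active means a full or partial loss of lipid-probe fluorescence in the fish gall bladder, intestine or both, judged by eye; inactive means no fluorescence loss, or compound toxic to the fish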;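 further: larvae 5 to 7 days old with five fish per well; signal comes from phospholipase A2 cleavage of quenched PED6 carried via bile; overnight exposure to compound and PED6 before scoring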); conditions: Zebrafish larvae PED6 lipid processing, fluorescence scoring; screened at 20 µM (by protocol)
Outline: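 Doses: 20 µM single dose. Test system: live zebrafish larvae aged 5-7 days, whole organism. Quantity: five larvae per well. Measured by: By-eye fluorescence microscopy. Reagent: ingested quenched lipid PED6 at 100 nM. Read-out: visual per-well fluorescence inhibition score. Times: overnight exposure of larvae to compound plus PED6.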

[9] = inhibitors of Chlamydomonas gravitaxis, primary screen, whole organism, Chlamydomonas reinhardtii, WT vs cilia-less mutant, absorbance, 96-well (AID 463189); conditions: OD600 absorbance, 2 days, at 10 µM, stronger effect = higher value;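 further: 0% = wild type cc124 cells in DMSO and 100% = ciliumless bld1 mutant cells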
[10] = measured here: cell density z-score
[11] = measured here: nuclear c-Myc green intensity z-score
[12] = measured here: nuclear pErk red intensity z-score, stronger effect = higher value

Voltage-gated potassium channel subunit beta-2 (Rattus norvegicus), sequence (P62483 whole entry, looked up): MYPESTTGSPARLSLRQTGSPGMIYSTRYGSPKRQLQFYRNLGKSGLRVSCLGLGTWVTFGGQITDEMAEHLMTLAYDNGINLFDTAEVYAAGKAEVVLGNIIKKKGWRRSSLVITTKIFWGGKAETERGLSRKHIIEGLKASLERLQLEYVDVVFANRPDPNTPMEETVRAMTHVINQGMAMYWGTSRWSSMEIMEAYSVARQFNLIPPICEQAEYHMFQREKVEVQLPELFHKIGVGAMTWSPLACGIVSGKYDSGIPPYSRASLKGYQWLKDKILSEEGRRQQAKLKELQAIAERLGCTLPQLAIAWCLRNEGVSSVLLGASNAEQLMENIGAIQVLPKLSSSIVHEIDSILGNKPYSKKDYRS
Alpha-2C adrenergic receptor (Homo sapiens), sequence (P18825 whole entry, looked up): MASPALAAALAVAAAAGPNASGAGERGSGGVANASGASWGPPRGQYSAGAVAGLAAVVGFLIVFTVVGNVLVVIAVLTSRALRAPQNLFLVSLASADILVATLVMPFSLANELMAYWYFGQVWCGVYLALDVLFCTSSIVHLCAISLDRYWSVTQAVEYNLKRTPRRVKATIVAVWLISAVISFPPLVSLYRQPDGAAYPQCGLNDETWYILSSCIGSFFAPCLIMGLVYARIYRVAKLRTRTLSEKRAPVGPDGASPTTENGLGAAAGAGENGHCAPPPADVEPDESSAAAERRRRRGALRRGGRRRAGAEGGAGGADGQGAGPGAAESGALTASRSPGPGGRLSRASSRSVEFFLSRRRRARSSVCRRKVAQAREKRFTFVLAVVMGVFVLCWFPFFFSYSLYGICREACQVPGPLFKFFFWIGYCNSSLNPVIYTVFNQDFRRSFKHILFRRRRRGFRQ
Dual specificity protein phosphatase 6 (Homo sapiens), sequence (Q16828 whole entry, looked up): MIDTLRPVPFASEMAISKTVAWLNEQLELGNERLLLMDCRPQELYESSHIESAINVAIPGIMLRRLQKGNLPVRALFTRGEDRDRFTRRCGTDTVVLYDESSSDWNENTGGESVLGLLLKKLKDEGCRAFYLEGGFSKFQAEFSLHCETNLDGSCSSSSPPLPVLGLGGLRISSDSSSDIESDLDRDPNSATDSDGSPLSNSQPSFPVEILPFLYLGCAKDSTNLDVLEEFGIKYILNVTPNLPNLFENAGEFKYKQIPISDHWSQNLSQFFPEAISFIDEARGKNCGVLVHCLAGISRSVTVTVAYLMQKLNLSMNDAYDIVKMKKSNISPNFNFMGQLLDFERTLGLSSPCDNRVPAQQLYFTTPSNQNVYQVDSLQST

SMILES | cell count [1] | inhibition [1] | inhibition [2] | nuclei count [2] [%] | z-score [3, 10] | z-score [3, 11] | z-score [3, 12] | inhibition [4] | fluorescence slope [5] | NADPH fluorescence slope [6] | slope [7] | outcome [8] | inhibition [9]
Cc1cc(=O)oc(C)c1C(=O)N[C@@H]1CCCCNC1=O | 433 | -2.4% (inactive) | -137% (inactive) | 150 | 0.96 | -0.243 | -0.864 | -8.27% (inactive) | -0.423 (inactive) | -6.9e-05 (inactive) | 0.00507 (inactive) | inactive | -3.12% (inactive)
CC1(C)Cc2c(C#N)c(N3CCOCC3)nc(-c3ccccc3)c2CO1 | 600 | -14.3% (inactive) | -25.8% (inactive) | 109 | -0.0371 | -0.989 | 0.333 | 3.66% (inactive) | -0.424 (inactive) | -7.6e-05 (inactive) | 0.0042 (inactive) | inactive | -17.1% (inactive)
Cc1ccnc(N2CCN(c3c4c(c(C#N)c5nc6ccccc6n35)CCC4)CC2)c1 | 585 | -9% (inactive) | -90.1% (inactive) | 135 | -0.195 | 1.1 | 0.491 | 15.9% (inactive) | -0.401 (inactive) | -2e-05 (inactive) | 0.00557 (inactive) | inactive | -3.36% (inactive)
COc1ccc(OC)c(C2/C(=C(/O)c3ccc(C)cc3)C(=O)C(=O)N2Cc2ccco2)c1 (stereo unspecified) | 561 | -1.8% (inactive) | -18.5% (inactive) | 143 | 1.28 | 0.438 | 0.373 | -7.86% (inactive) | -0.568 (inactive) | -1.3e-05 (inactive) | 0.00557 (inactive) | inactive | -7.49% (inactive)
CN1C(=O)C2(N=c3ccccc3=N2)c2ccccc21 | 527 | -4.5% (inactive) | -152% (inactive) | 209 | -0.677 | 0.303 | 0.421 | 7.73% (inactive) | -0.482 (inactive) | -4.4e-05 (inactive) | 0.00491 (inactive) | inactive | 9.55% (inactive)
Cc1cc(C)c(-n2c(O)c(C=NCCN3CCOCC3)c(=O)[nH]c2=O)c(C)c1 | 594 | 6.5% (inactive) | 19% (inactive) | 152 | 0.606 | -1.55 | -1.1 | 14% (inactive) | -0.334 (inactive) | -5e-07 (inactive) | 0.00437 (inactive) | inactive | 0.886% (inactive)
COc1cccc(-c2nc(N3CC(C)CC(C)C3)c3ccccc3n2)c1O (stereo unspecified) | 535 | -11.7% (inactive) | -37.3% (inactive) | 180 | -0.935 | 0.42 | 2.09 | -5.26% (inactive) | -0.393 (inactive) | -2.4e-05 (inactive) | 0.00414 (inactive) | inactive | 0.389% (inactive)
COC(=O)C(NC(C)=O)(Nc1ccc(Br)cc1)C(=O)OC | 485 | -1.7% (inactive) | -127% (inactive) | 153 | 0.275 | 0.746 | -1.04 | 18.2% (inactive) | -0.537 (inactive) | -1.5e-05 (inactive) | 0.00456 (inactive) | inactive | -10.2% (inactive)
CC(C)c1nc2n[nH]c(N)c2c2c1CCC2 | 359 | -3.7% (inactive) | -74.3% (inactive) | 148 | 0.678 | -1.06 | 0.961 | 5.26% (inactive) | -0.409 (inactive) | -0.000125 (inactive) | 0.007 (inactive) | – | 2.52% (inactive)
CC(=O)Nc1cccc(NC(=O)CSc2nc(C)c(C)c(C)c2C#N)c1 | 546 | -8.2% (inactive) | 28% (inactive) | 174 | 0.636 | 0.622 | -1.1 | -4.27% (inactive) | -0.4 (inactive) | -9.2e-06 (inactive) | 0.0055 (inactive) | inactive | -2.25% (inactive)
Oc1ccc(Br)cc1CNn1cnnc1 | 501 | -5.8% (inactive) | -3.9% (inactive) | 122 | -0.232 | 1.89 | 1.27 | -1.75% (inactive) | -0.454 (inactive) | -2.5e-06 (inactive) | 0.0058 (inactive) | inactive | 16.1% (inactive)
CNC(=O)C1CC(=O)N(Cc2ccccc2)C(=Nc2ccc(OC)cc2)S1 (stereo unspecified) | 491 | -5.2% (inactive) | -228% (inactive) | 127 | -1.18 | -0.897 | 1.34 | -14% (inactive) | -0.496 (inactive) | -4.1e-05 (inactive) | 0.00456 (inactive) | inactive | 1.87% (inactive)
Cc1cc(C)n(CC(=O)N2c3ccccc3Sc3ccccc32)n1 | 563 | -0.4% (inactive) | -139% (inactive) | 139 | 0.655 | 0.867 | -0.852 | 15.9% (inactive) | -0.508 (inactive) | -4.4e-05 (inactive) | 0.00518 (inactive) | inactive | 14.7% (inactive)
O=c1[nH]nc2n1CCCCC2 | 530 | -27.5% (inactive) | -139% (inactive) | 180 | 1.3 | -1.27 | -0.317 | 7.73% (inactive) | -0.501 (inactive) | -0.000113 (inactive) | 0.00508 (inactive) | inactive | 11.3% (inactive)
